From PubChem
ABCB6 inh 2 = blocks the human ABCB6 transporter; Q9NP58; 0.19% of 360,000 active; AID 602162; K562-ABCB6 porphyrin accumulation, flow cytometry, 1 h; active compounds read low; fluorescence ratio to DMSO, % at 10 µM;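 active means fluorescence ratio to DMSO below 75%, the collection mean minus 3 SD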;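 further: signal is porphyrin accumulated inside mitochondria; lower ratio means ABCB6 inhibition with less porphyrin fluorescence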
TNAP inh no acc = inhibitors of human TNAP without phosphate acceptor. AID 1012. inhibition, % at 20 µM. purified TNAP, CDP-star luminescence, 30 min. 0.26% of 200,000 active. P05186;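 active means tissue-nonspecific alkaline phosphatase inhibition above about 50% at 20 µM in the single-dose screen, limit read from the data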
Target sequence (P05186 whole entry, looked up): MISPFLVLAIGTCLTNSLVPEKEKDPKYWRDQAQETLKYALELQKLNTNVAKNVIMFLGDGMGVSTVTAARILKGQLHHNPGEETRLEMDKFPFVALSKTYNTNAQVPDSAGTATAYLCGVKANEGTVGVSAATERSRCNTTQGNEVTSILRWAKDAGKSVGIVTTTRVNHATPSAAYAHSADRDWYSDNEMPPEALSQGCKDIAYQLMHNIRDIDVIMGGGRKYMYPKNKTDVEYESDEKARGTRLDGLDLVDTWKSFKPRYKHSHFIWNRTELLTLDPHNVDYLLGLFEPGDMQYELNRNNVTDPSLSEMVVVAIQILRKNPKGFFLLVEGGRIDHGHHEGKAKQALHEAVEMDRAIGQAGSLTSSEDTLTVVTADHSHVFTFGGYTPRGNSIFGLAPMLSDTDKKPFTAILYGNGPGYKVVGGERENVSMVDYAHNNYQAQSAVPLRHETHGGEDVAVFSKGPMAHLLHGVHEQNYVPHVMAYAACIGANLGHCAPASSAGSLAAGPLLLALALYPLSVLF
CHT inh = inhibits the human high affinity choline transporter; Q9GZV3; CHT-expressing cells, membrane potential dye, choline response; active compounds read low; B-score at 10 µM; 0.86% of 310,000 active; AID 488975;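 active means B-score over 3 SD under the library average, and starting fluorescence ratio not unusually high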;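 further: choline stimulus applied at its EC90 after an EC20 pre-addition; B-score computed on integrated fluorescence ratio after choline addition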
CHT PAM = allosterically activates the human high affinity choline transporter; Q9GZV3; CHT-expressing cells, membrane potential dye, choline EC20; active compounds read high; LV-AA mutant CHT in HEK293 cells; B-score at 10 µM; 0.49% of 310,000 active;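 active means initial fluorescence not abnormally high and integrated response B-score, plate-corrected, over 3 SD above library mean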
TNAP act hi DEA = activators of human TNAP at high phosphate acceptor concentration; P05186; purified TNAP, CDP-star luminescence, 1 M DEA, 30 min; active compounds read high; 0 = EDTA background, 1 = DMSO-only activity; activation factor at 20 µM; 200,000 tested, under 10 active;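 active means activation factor at least 2 at 20 µM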
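Test system – human TNAP · Doses – 20 µM single point · Incubation – 30 min, room temperature · Signal – luminescent substrate turnover signal · Read-out basis – activation factor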
TNAP inh hiacc = inhibitors of human TNAP at high phosphate acceptor concentration; P05186; AID 1135; 0.03% of 200,000 active; inhibition, % at 20 µM; purified TNAP, CDP-star luminescence, 1 M DEA;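 active means over 50% inhibition of tissue-nonspecific alkaline phosphatase at 20 µM in the single-dose screen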
CHT inh conf = human CHT inhibition, confirmatory screen. shares compounds with CHT inh. CHT-expressing cells, choline membrane potential dye; LV-to-AA substituted CHT, HEK293 cells. CHT activity remaining % of control (active compounds read low), % at 10 µM. 70% of 2,400 active. AID 493221;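 active means choline transporter activity left, mean of duplicates at 10 µM, below buffer-only control mean minus 3 SD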;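 further: depolarization triggered by choline at its EC90 following an EC20 pre-addition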
HEK293 CHT ctr = counter-screen for CHT inhibitors: effect in parental HEK293 cells. shares compounds with CHT inh. membrane potential dye, choline response; active = decrease or increase beyond buffer ±3SD. 4% of 2,400 active. membrane potential ratio readout (active if shifted either direction beyond buffer ±3SD; no single direction) at 10 µM;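 further: parental cells lack the transporter so any hit is non-specific; ratio is peak minus trough fluorescence over baseline after EC90 choline challenge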
Numbers stand for hits; 0 = inactive; - = no result given. The list is not random: actives were taken first. Their share in the collection is about 1.4%.

SMILES	ABCB6 inh 2	TNAP inh no acc	CHT inh	CHT PAM	TNAP act hi DEA	TNAP inh hiacc	CHT inh conf	HEK293 CHT ctr
CCOC(=O)C1CCCN(C/C(O)=C(\C#N)c2nc(-c3ccc(Cl)cc3)cs2)C1 (configuration not stated)	0	0	-5.7	0	0	0	0	0
COc1ccc(-c2nnc(SCC(=O)N(C)C3CCS(=O)(=O)C3)n2CC(C)C)cc1 (configuration not stated)	0	-	-	-	-	-	-	-
O=C(Oc1ccccc1C(=O)N1CCOCC1)c1ccc(F)cc1	0	-	-8.19	0	-	-	0	0
CCOC(=O)c1ccc(NS(=O)(=O)c2ccc3c(c2)NC(=O)CCS3)cc1	0	-	-5.1	0	-	-	64%	0
CC1=NN(c2ccccc2)C(=O)/C1=C/c1ccc(-c2ccc(C)c(C(=O)O)c2)o1	-	-	-6.2	0	-	-	42%	0
CCn1ccnc1CN(C)Cc1cn(-c2cc(C)ccc2C)nc1-c1ccccc1	0	0	0	0	0	0	-	-
O=C(CN1CCC(NC(=O)c2ccccc2F)CC1)Nc1ccc2c(c1)OCCO2	0	0	-5	0	0	0	0	0
COc1ccc(CN(C(=O)c2ccco2)c2ccccc2)cc1	0	0	-5	0	0	0	0	0
Cc1nc2cc(NC(=O)N3CCC(c4ccccc4)C3)ccc2n1C (configuration not stated)	0	0	0	0	0	0	-	-
CCOC(=O)Cc1csc(NC(=S)NC(=O)c2cc(OC)c(OC)c(OC)c2)n1	0	-	0	0	-	-	-	-
CS(=O)(=O)N1CCC(Oc2ccccc2C(=O)NC(C2CC2)C2CC2)CC1	0	0	0	0	0	0	-	-
O=S(=O)(Nc1nc2ccccc2s1)c1ccc(Cl)nc1	0	-	0	0	-	-	67%	0
Cc1ccc(-c2csc3ncnc(N4CCN(C)CC4)c23)cc1C	0	-	-11	0	-	-	48%	0
O=C(NNC(=S)NC(=O)C12CC3CC(CC(C3)C1)C2)c1ccncc1	0	0	-9.6	0	0	0	53%	0
COc1cccc(CN2CC(C(=O)N(C)CCCC3CCCC3)CCC2=O)c1 (configuration not stated)	0	-	0	0	-	-	-	-
CCOC(=O)N1CCN(C(=O)Cc2ccccc2OC)CC1	0	-	0	0	-	-	-	-
O=C(CSc1nc2ccccc2[nH]1)c1ccc2c(c1)OCO2	0	0	-6.1	0	0	0	36%	0
O=C(CCC(=O)c1cccs1)c1cccs1	0	0	0	0	0	0	-	-
COc1ccc(NC(=O)CN2C(=O)COc3ccccc32)cc1OC	0	-	0	0	-	-	-	-
COC(=O)N(NC(=O)C(O)(CCC(C)C)CCC(C)C)c1ccccc1	0	0	0	0	0	0	0	0
CCCCN1C(=O)C(CC(=O)NCCCN(C)C)CC(C(=O)N2CCOCC2)=C1C (configuration not stated)	0	-	-	-	-	-	-	-
CCCCn1c(=O)n(Cc2cccc(F)c2)c(=O)c2c1ncn2Cc1ccco1	0	0	-12	0	0	0	53%	0
CN(Cc1ccccc1)C(=O)COC(=O)c1cc(Cl)nc(Cl)c1	0	0	0	0	0	0	-	-
COc1ccc(C)cc1NC(=O)CCCN1C(=O)CN(C)C1=O	0	-	-	-	-	-	-	-
CCCNC(=O)c1ccc2nc(-c3ccccc3)c(-c3ccccc3)nc2c1	0	0	0	0	0	0	-	-
SMILES	ABCB6 inh 2	TNAP inh no acc	CHT inh	CHT PAM	TNAP act hi DEA	TNAP inh hiacc	CHT inh conf	HEK293 CHT ctr
CC(=O)N/N=C/c1cc(C)n(-c2ccc(Br)cc2)c1C	0	0	0	0	0	0	-	-
Cc1ccccc1Nc1c(-c2ccncc2)nc2ccc(Br)cn12	0	0	-6.9	0	0	0	51%	0
C[C@@H]1CCCCO[C@H](CN(C)S(=O)(=O)c2ccccc2)[C@@H](C)CN([C@H](C)CO)C(=O)c2cc(NC(=O)Cc3ccccc3)ccc2O1	0	-	-	-	-	-	-	-
c1ccc(-c2nc(N3CCCCCC3)c3ccccc3n2)nc1	0	0	0	0	0	0	-	-
O=C(NC(=S)N1CCN(c2ccccn2)CC1)c1ccccc1	0	0	-8.2	0	0	0	0	0
Cc1cc(/C=N/NC(=O)c2ccncc2)c(C)n1-c1ccccc1	0	0	-6.79	0	0	0	30.0%	0
CS(=O)(=O)N1CCc2cc(S(=O)(=O)N3CCCCC3)ccc21	0	0	-7.5	0	0	0	0	0
O=C1NC(c2ccccc2)=C(c2ccc3ccccc3n2)C(c2ccncc2)N1 (configuration not stated)	0	0	-6.3	0	0	0	47%	0
COc1ccc(CC(=O)N/N=C\c2cc(Br)c(O)c(Br)c2)cc1	0	-	0	0	-	-	-	-
O=C(NNC(=S)Nc1ccccc1)c1cc(Br)ccc1Cl	0	-	-5.8	0	-	-	54%	0
CCOP(=O)(Nc1ccc2oc(=O)c3ccccc3c2c1)OCC	0	-	0	0	-	-	-	-
CCCc1cc(=O)[nH]c(SCC(=O)c2cc(C)n(CC(F)(F)F)c2C)n1	0	0	-6.25	0	0	0	0	0
Cc1noc(/C=C/c2cccs2)c1S(=O)(=O)N1CCC(C(=O)NCCCN2CCC(C)CC2)CC1	0	0	-5.1	0	0	0	0	0
COc1ccc(/C=C2/SC(=S)N(CCCC(=O)N3CCN(C)CC3)C2=O)cc1	0	-	-6.5	0	-	-	42%	0
CCN(CC)c1ccc(NC(=O)CNCc2ccccc2Cl)c(C)c1	0	-	-5.2	0	-	-	57%	0
CC(=O)c1ccc(OCC(=O)N(C2CCCCC2)C2CCS(=O)(=O)C2)cc1 (configuration not stated)	0	-	0	0	-	-	-	-
CC(C)c1ccc(CNCc2ccccc2)cc1	0	0	-5.1	0	0	0	42%	-15
Oc1ccc(C23CCCC2C2(CCCC2)c2ccc(O)cc2O3)c(O)c1 (configuration not stated)	0	-	-	-	-	-	-	-
CCc1cccc(CC)c1NC(=O)c1cccc(S(=O)(=O)N2CCN(C)CC2)c1	0	-	-5.8	0	-	-	39%	0
Cc1noc(NS(=O)(=O)c2ccc(NC(=O)COc3ccc(Cl)cc3Cl)cc2)c1C	0	0	-6.4	0	0	0	39%	0
COc1ccc(/C=N/NC(C)(C)C)c(OC)c1	0	0	0	0	0	0	-	-
O=C(NCCc1ccccc1)c1ccc2c(=O)[nH]c3c(C(=O)NCC4CCCO4)sc(=S)n3c2c1 (configuration not stated)	0	-	-10	0	-	-	-19%	0
O=C(CCl)N(C1CCCC1)C1CCS(=O)(=O)C1 (configuration not stated)	0	-	-5.1	0	-	-	0	0
